Series [1] concerns L1210. In words: Antitumor activity against mouse L1210 cells allografted in ip dosed C3H/DBA2 F1 mouse assessed as optimum dose required to increase in maximum life span administered as qd for 5 days. It counts as functional. A digest of the protocol:
(§1)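 Mice: C3H/DBA2 F1 hybrids, 18.5-22.5 g, inoculated ip with 10⁵ L1210 cells on day 1. Treatment ip daily for 5 days from 24 h later, dose in 0.2 ml water (suspended or dissolved). T/C = ratio of mean life spans, treated vs control; optimum dose gives maximum T/C.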

Series [2] deals with L1210. As to the kind of experiment: Antitumor activity against mouse L1210 cells allografted in C3H/DBA2 F1 mouse assessed as increase in life span at optimum dose, ip qd administered for 5 days relative to control. It counts as functional. An outline of the steps:
as §1

The nature of series [3]: Dissociation constant, pKa of the compound. It counts as physicochemical.

`CCS(=O)(=O)Nc1ccc(Nc2c3ccccc3[n+](C)c3ccc(Cl)cc23)c(OC)c1`: the Activity in the series on L1210 [1] turned out to be 60 mg/kg/day. Further, the T/C (in general, the ratio of treated to control) in the series on L1210 [2] was 166%. The matching figures for `COc1cc(NS(C)(=O)=O)ccc1Nc1c2ccccc2[n+](C)c2ccc(Br)cc12`: 12 mg/kg/day and 158%.

Consider `C[n+]1c2ccccc2c(Nc2cccc(N)c2)c2ccccc21`, for which, in the series with L1210 [1], the Activity was determined as 120 mg/kg/day. Also, in the series on L1210 [2], the T/C is on record as 137%. For `C[n+]1c2ccccc2c(Nc2ccc(C(N)=O)cc2)c2ccccc21`, the Activity in the series on L1210 [1] is reported as over 500 mg/kg/day. Turning to `CS(=O)(=O)Nc1ccc(Nc2c3ccccc3nc3ccc(N)cc23)cc1`, the Activity in the series on L1210 [1] is reported as 2.5 mg/kg/day. The T/C in the series on L1210 [2] turned out to be 181%. The matching figures for `COc1cc(NS(C)(=O)=O)ccc1Nc1c2ccccc2nc2ccc(Cl)cc12`: 10 mg/kg/day and 172%. As to `C[n+]1c2ccccc2c(Nc2ccc(NS(C)(=O)=O)cc2)c2ccc([N+](=O)[O-])cc21`, the Activity in the series on L1210 [1] was over 500 mg/kg/day. Consider `C[n+]1c2ccccc2c(Nc2ccc(NS(C)(=O)=O)cc2)c2cc(Br)ccc21`, for which the Activity in the series with L1210 [1] amounted to 47 mg/kg/day. Further, the T/C in the series with L1210 [2] amounted to 168%. The matching figures for `Nc1ccc(Nc2c3ccccc3nc3ccccc23)cc1`: 33 mg/kg/day and 172%. The matching figures for `C[n+]1c2ccccc2c(Nc2ccccc2)c2cc(N)ccc21`: 14 mg/kg/day and 162%.

Regarding `CC(=O)Nc1ccc2c(Nc3ccccc3)c3ccccc3[n+](C)c2c1`, the Activity in the series with L1210 [1] is 50 mg/kg/day. The T/C in the series with L1210 [2] is 126%. The corresponding values for `CC(=O)Nc1cccc(Nc2c3ccccc3nc3ccccc23)c1` are 30 mg/kg/day and 133%.

Regarding `CCS(=O)(=O)Nc1ccc(Nc2c3ccccc3nc3ccccc23)cc1`, the Activity in the series with L1210 [1] is 150 mg/kg/day. Besides, in the series on L1210 [2], the T/C is listed as 183%. In the case of `CCCCS(=O)(=O)Nc1ccc(Nc2c3ccccc3[n+](C)c3ccccc23)cc1`, the Activity in the series on L1210 [1] is given as over 500 mg/kg/day. Regarding `Cn1ccc(=N)cc1`, the pKa (commonly the pH at which an ionisable group is half protonated) in series [3] was 12.5. On to `CCCCS(=O)(=O)Nc1ccc(Nc2c3ccccc3nc3ccccc23)cc1`, for which the Activity in the series on L1210 [1] is over 500 mg/kg/day. On the same count and under the same terms, with `C[n+]1c2ccccc2c(Nc2ccc(S(N)(=O)=O)cc2)c2ccccc21` the figure was over 500 mg/kg/day. Turning to `COc1cc(NS(C)(=O)=O)ccc1Nc1c2ccccc2[n+](C)c2ccc(Cl)cc12`, the Activity in the series with L1210 [1] is 12 mg/kg/day. Further, the T/C in the series on L1210 [2] was 179%.

Regarding `CC(=O)Nc1ccc2c(Nc3ccc(NS(C)(=O)=O)cc3)c3ccccc3nc2c1`, the Activity with L1210 [1] was found to be 375 mg/kg/day. Further, the T/C with L1210 [2] amounted to 147%.

As to `CS(=O)(=O)Nc1ccc(Nc2c3ccccc3nc3ccc(Br)cc23)cc1`, in the series on L1210 [1], the Activity turned out to be 35 mg/kg/day. Also, in the series with L1210 [2], the T/C worked out at 165%. Take `CC(=O)Nc1ccc2nc3ccccc3c(Nc3ccc(NS(C)(=O)=O)cc3)c2c1`: the Activity with L1210 [1] was found to be 13 mg/kg/day. For the same compound, in the series on L1210 [2], the T/C was 214%.

Regarding `COc1cc(NS(C)(=O)=O)ccc1Nc1c2ccccc2nc2ccccc12` [AMSACRINE], the Activity with L1210 [1] amounted to 12 mg/kg/day. Besides, the T/C in the series on L1210 [2] was 196%. The corresponding values for `C[n+]1c2ccccc2c(Nc2ccc(N)cc2)c2ccccc21` are 75 mg/kg/day and 163%. The corresponding values for `CC(=O)Nc1ccc2c(c1)c(Nc1ccc(NS(C)(=O)=O)cc1)c1ccccc1[n+]2C` are 6 mg/kg/day and 181%. The corresponding values for `CCCS(=O)(=O)Nc1ccc(Nc2c3ccccc3nc3ccccc23)cc1` are 225 mg/kg/day and 134%. In the case of `C[n+]1c2ccccc2c(Nc2ccc(NS(C)(=O)=O)cc2)c2cc(N)ccc21`, in the series with L1210 [1], the Activity was found to be 1.25 mg/kg/day. For the same compound, the T/C in the series on L1210 [2] is 180%. Take `NC(=O)c1ccc(Nc2c3ccccc3nc3ccccc23)cc1`: the Activity in the series with L1210 [1] is listed as over 500 mg/kg/day. For the compound `C[n+]1c2ccccc2c(Nc2ccccc2)c2ccc(N)cc21`, the Activity with L1210 [1] was found to be 20 mg/kg/day. Also, the T/C with L1210 [2] is on record as 148%.

Take `COc1cc(NS(C)(=O)=O)ccc1Nc1c2ccccc2[n+](C)c2ccccc12`: in the series with L1210 [1], the Activity is 12 mg/kg/day. Besides, the T/C in the series with L1210 [2] is recorded as 172%. The matching figures for `CC(=O)Nc1cccc(Nc2c3ccccc3[n+](C)c3ccccc23)c1`: 67 mg/kg/day and 132%. The corresponding values for `C[n+]1c2ccccc2c(Nc2ccc(NS(C)(=O)=O)cc2)c2ccccc21` are 95 mg/kg/day and 184%. With `c1ccc(Nc2c3ccccc3nc3ccccc23)cc1`, the Activity with L1210 [1] was over 500 mg/kg/day. `CS(=O)(=O)Nc1ccc(Nc2c3ccccc3nc3cc(N)ccc23)cc1`: the Activity in the series with L1210 [1] is recorded as 25 mg/kg/day. Further, in the series on L1210 [2], the T/C is given as 178%. The corresponding values for `COc1cc(NS(C)(=O)=O)ccc1Nc1c2ccccc2nc2ccc(Br)cc12` are 6 mg/kg/day and 219%.

Take `NS(=O)(=O)c1ccc(Nc2c3ccccc3nc3ccccc23)cc1`: the Activity in the series with L1210 [1] was over 500 mg/kg/day. Take `C[n+]1c2ccccc2c(Nc2ccc(NS(C)(=O)=O)cc2)c2ccc(N)cc21`: in the series on L1210 [1], the Activity came out at 5 mg/kg/day. Further, the T/C in the series with L1210 [2] is 167%.

`C[n+]1c2ccccc2c(Nc2ccccc2)c2ccc([N+](=O)[O-])cc21`: the Activity in the series with L1210 [1] is over 500 mg/kg/day.

On to `CS(=O)(=O)Nc1ccc(Nc2c3ccccc3nc3cc([N+](=O)[O-])ccc23)cc1`, for which the Activity with L1210 [1] was found to be 250 mg/kg/day. Further, the T/C in the series with L1210 [2] stood at 127%.

`C[n+]1c2ccccc2c(Nc2ccccc2)c2ccccc21`: the Activity with L1210 [1] was over 500 mg/kg/day.

As to `CC(=O)Nc1ccc2c(Nc3ccc(NS(C)(=O)=O)cc3)c3ccccc3[n+](C)c2c1`, the Activity with L1210 [1] was determined as 15 mg/kg/day. In the series with L1210 [2], the T/C is given as 134%. The corresponding values for `CCS(=O)(=O)Nc1ccc(Nc2c3ccccc3[n+](C)c3ccccc23)cc1` are 110 mg/kg/day and 166%. As for `CCCS(=O)(=O)Nc1ccc(Nc2c3ccccc3[n+](C)c3ccccc23)cc1`, the Activity in the series with L1210 [1] was over 500 mg/kg/day. For the compound `CC(=O)Nc1ccc2c(c1)c(Nc1ccccc1)c1ccccc1[n+]2C`, in the series on L1210 [1], the Activity stood at 22 mg/kg/day. Besides, the T/C in the series with L1210 [2] is reported as 158%.

As for `Cn1ccc(=N)c2ccccc21`, in series [3], the pKa was found to be 12.4.

Consider `Nc1cccc(Nc2c3ccccc3nc3ccccc23)c1`, for which the Activity with L1210 [1] turned out to be 40 mg/kg/day. For the same compound, in the series on L1210 [2], the T/C turned out to be 146%.

As to `CS(=O)(=O)Nc1ccc(Nc2c3ccccc3nc3ccccc23)cc1`, the Activity in the series on L1210 [1] was 45 mg/kg/day. In the series on L1210 [2], the T/C is 207%.
